APP 5'UTR act = activates APP 5'UTR luciferase reporter; SH-SY5Y APP 5'UTR luciferase reporter, luminescence; zero percent = DMSO vehicle wells; activation, % at 2 µM; 1% of 190,000 active;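 active = activation above a set limit, based on mean plus 3 SD of controls, cut at about 140% in these data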
TRAIL sens C8 = caspase-8 TRAIL sensitization | NB7+C8 cells + TRAIL, ATPlite viability luminescence | 1% of 360,000 active | inhibition (viability loss, TRAIL sensitization), % at 10 µM;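 active = compounds causing at least 50% loss of cell viability in the single-dose screen, relative to plate controls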
FLuc stim CS = firefly luciferase counter-screen for stimulation assays. ATPlite luciferase biochemical, luminescence, 10 min; 0 = ATP-free wells, 1 = DMSO control. activation factor at 10 µM. 200,000 tested, under 10 active. AID 1027;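 active = luciferase activation factor, scaled between plate controls, of at least 2 with compound at 10 µM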
Target sequence (P08659 whole entry, looked up): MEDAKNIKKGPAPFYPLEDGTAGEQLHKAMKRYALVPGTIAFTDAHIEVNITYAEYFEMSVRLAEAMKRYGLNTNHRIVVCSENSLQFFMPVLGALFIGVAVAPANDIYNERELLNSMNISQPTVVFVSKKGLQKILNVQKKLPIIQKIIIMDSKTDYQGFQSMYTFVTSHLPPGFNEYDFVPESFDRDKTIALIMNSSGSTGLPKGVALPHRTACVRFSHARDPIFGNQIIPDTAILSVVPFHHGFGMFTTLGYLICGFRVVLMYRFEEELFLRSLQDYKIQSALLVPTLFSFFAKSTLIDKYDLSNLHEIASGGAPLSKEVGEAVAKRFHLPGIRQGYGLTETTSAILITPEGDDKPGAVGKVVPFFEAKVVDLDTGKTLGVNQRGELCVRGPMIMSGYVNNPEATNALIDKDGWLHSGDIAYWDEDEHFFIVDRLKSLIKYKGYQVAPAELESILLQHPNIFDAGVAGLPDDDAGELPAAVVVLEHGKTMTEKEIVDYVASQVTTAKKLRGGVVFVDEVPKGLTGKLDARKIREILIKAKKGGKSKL
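System: Luciferase/luciferin detection reagent, cell-free biochemical luciferase assay | Medium: PBS buffer for ATP | Dosing: Test compounds dosed from 2 mM stocks in 100% DMSO | Timing: 10 min at ambient temperature | Signal: Luminescence measurement of luciferase light output | Evaluation: Luciferase activation, seen as luminescence increase over controls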
PPC-1+TRAIL kill = kills PPC-1 cancer cells in the presence of TRAIL; cell killing (% activity), % at 4 µM or 5 µM; PPC-1 cells + TRAIL, ATPLite viability luminescence; 0.41% of 220,000 active;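 active = cell killing above 50% in the first pass at 4 µM, then a duplicate retest at 5 µM averaging 50% or more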;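 also: plate controls were cells with TRAIL plus DMSO for no effect and medium-only wells lacking cells for full effect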
FLuc inh counter = counter-screen for luciferase assay inhibitors: firefly luciferase inhibition | P08659 | ATPLite firefly luciferase biochemical luminescence, 10 min | inhibition, % at 10 µM | 1.5% of 200,000 active;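 active = inhibition above about 50% when tested at 10 µM, limit read from the data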
NF-kB neuron act = raises NF-kB expression in human neuronal cells; NF-kB reporter expression; hits give high values; fold change at 12.5 µM; 1.6% of 190,000 active; in the data active = fold change above about 3.3
Starred values were filed as active, the others as inactive; . = no result given. This is a sample that favours compounds with a hit; in the whole collection about 2.2% have one here.

SMILES	APP 5'UTR act	TRAIL sens C8	FLuc stim CS	PPC-1+TRAIL kill	FLuc inh counter	NF-kB neuron act
COC(=O)[C@]12CCCCC=C1N(Cc1ccccc1)C(=O)[C@H](CC(=O)NCc1ccccc1)C2	.	-4	.	.	.	.
COc1ccc(C(=O)NCCSc2ccccn2)cc1	242*	6	0.8	7	19	3.9*
CC(/C=N/NC(=O)c1ccc(Br)cc1)=C\c1ccccc1	-6	16	0.8	20	20	1.4
O=C(Oc1ccc2ccccc2c1Cl)N1CCCC1	143*	16	0.8	-14	16	5.1*
Cc1c(C(=O)OC2CCCC2C)[nH]c2c1C(=O)CCC2 (stereo unspecified)	25	-3	1	26	0	2
CC(=O)N(/N=C1\Sc2ccccc2C1=O)c1cccc(C)c1	136*	3	0.7	8	26	7.1*
c1ccc(CSc2nc3ccccc3[nH]2)cc1	.	26	.	24	.	.
CC(=O)c1cccc(-c2ccnc3c2CC(C(=O)Nc2cccc(NS(C)(=O)=O)c2)O3)c1 (stereo unspecified)	.	76*	.	.	.	.
O=c1[nH]c(/C=C/c2ccccc2F)nc2ccccc12	.	79*	.	.	.	.
O=C(NCc1ccccc1)C1(C(F)(F)F)C/C(=C\CCO)CCCO1 (stereo unspecified)	.	-15	.	.	.	.
CC(OC(=O)c1cccc(N(C)C)c1)C(=O)N1CCc2ccccc2C1 (stereo unspecified)	.	5	.	.	.	.
Cc1c(NC(=O)C(C)Oc2ccc(Br)cc2Cl)c(=O)n(-c2ccccc2)n1C (stereo unspecified)	.	2	.	.	.	.
O=C(NCC1CCCO1)c1cc(-c2ccccc2)on1 (stereo unspecified)	33	2	1	7	4	7.8*
Cc1cc(C)n2nc(C(=O)Nc3ccc4c(c3)OCO4)cc2n1	100	17	0.5	28	47	3.3*
COc1ccc(NC(=O)c2nnn(CC(=O)Nc3ccc4c(c3)OCO4)c2N)c(OC)c1	.	24	.	.	.	.
CCN(c1ccccc1)S(=O)(=O)c1ccc(OC)c(NC(=O)c2cccs2)c1	6	-5	1	14	-3	0.85
COc1ccc(CN2CCc3c([nH]c4ccccc34)C2)c(OC)c1C	.	20	.	.	.	.
COc1ccc(S(=O)(=O)N(C)C[C@@H]2Oc3c(NS(C)(=O)=O)cccc3C(=O)N([C@@H](C)CO)C[C@H]2C)cc1	.	-3	.	.	.	.
CNc1nnc(-c2ccncc2)s1	8	1	1	6	-2	1.1
O=C(C1=C(O)C(=O)N(CCCn2ccnc2)C1c1cccc(Br)c1)c1ccco1 (stereo unspecified)	.	-5	.	.	.	.
Cc1cc(C(=O)N/N=C/c2cccc([N+](=O)[O-])c2)c(C)o1	-1	5	1	17	4	1
COc1ccc(/C=C/c2nc3ccccc3c(=O)o2)cc1	.	75*	.	.	.	.
O=C(N/N=C/C=C/c1ccccc1[N+](=O)[O-])c1cccs1	9	-8	1	-22	4	4.2*
CC(C)(C)OC[C@H](NC(=O)c1[nH]cnc1C(=O)Nc1ccccc1F)C(=O)OC(C)(C)C	.	60*	.	.	.	.
O=C(COc1ccccc1)NNc1nc2c(F)cc(F)cc2s1	-3	-12	1.1	9	-8	1.3
SMILES	APP 5'UTR act	TRAIL sens C8	FLuc stim CS	PPC-1+TRAIL kill	FLuc inh counter	NF-kB neuron act
Cc1cccnc1NC(=S)NC(=O)c1cccs1	198*	69*	0.3	29	71*	5*
O=C(Nc1ccc(Cl)cc1C(=O)c1ccccn1)c1ccccc1	.	-1	.	.	.	.
C(=N\Nc1nc(-c2ccccc2)cs1)/c1cccs1	47	0	0.9	19	6	7.4*
Cc1ccn2cc(C(=O)Nc3cccc(C(=O)NC4CC4)c3)nc2c1	.	54*	.	.	.	.
COc1ccccc1C(=O)Nc1nc2ccccc2s1	.	91*	.	.	.	.
CC(=O)Nc1ccc(-c2ccnc3c2CC(C)(C(=O)NC(C)C)O3)cc1 (stereo unspecified)	.	-18	.	.	.	.
CCCNC(=S)NNC(=O)c1cccs1	10	-10	1	-2	-5	1
O=C(Nc1ccc(Cl)c(Cl)c1)C1CCCCC1	.	20	.	.	.	.
Cc1ccccc1-c1nnc(-c2ccccc2C)o1	21	7	0.8	16	21	3.7*
Oc1ccc(N2CCN(c3ncnc4sc5c(c34)CCC5)CC2)cc1	11	-4	1	8	-1	3.4*
COc1cc(CN(C(=S)NCC(=O)NC2CCCC2)C2CCCC2)cc(OC)c1OC	4	-3	1.1	8	-6	1
COc1ccc(/C=N/Nc2cc(OC)ncn2)cc1	203*	61*	0.2	45	83*	6.8*
Cc1ccc(Nc2ncnc3ccccc23)cc1	149*	13	0.7	20	28	2.9
Cc1cc(N/N=C/c2ccccc2O)c2ccccc2n1	.	21	.	.	.	.
COc1ccccc1N1CCN(C2=Nc3cccc4cccc2c34)CC1	85	67*	0.2	47	78*	2
COc1cccc(CNc2ncc(Br)cc2Br)c1O	44	-6	0.9	-7	8	2
c1ccc(-c2noc(-c3cccnc3)n2)cc1	80	26	0.7	22	26	3.4*
Fc1ccc(-n2nnnc2-c2cnc(-c3cccs3)nc2C(F)(F)F)cc1	-3	39	1	3	-4	0.52
Cc1cccc(NC(=O)COc2ccc3c(c2)CCC3)n1	.	6	.	.	.	.
Cc1cc(SCC(=O)Nc2c(C)n(C)n(-c3ccccc3)c2=O)nc2ccccc12	.	-4	.	.	.	.
CCc1ccc(/C=C2\SC(=S)N(CCC(=O)N3CCN(C)CC3)C2=O)cc1	-9	5	0.6	16	39	3.3*
CCN1/C(=C/C=C/c2oc3ccc(-c4ccccc4)cc3[n+]2CC)Oc2ccc(-c3ccccc3)cc21	-74	79*	1	57*	-2	0.29
O=C(/C=C/c1cccs1)Nc1nccs1	122	23	0.7	15	26	2.1
CCC(=NCc1ccccc1)c1c(C(F)(F)F)[nH]n(-c2nc3ccccc3s2)c1=O	8	5	0.9	21	8	0.66
Cc1ccc(-c2nc3ccccc3[nH]2)s1	114	56*	0.4	47	61*	5.5*
CSc1ccc(C(=O)/C=C/c2ccc(N)cc2)cc1	117	55*	0.1	44	90*	10*

Screening results: PubChem, several laboratories
